Calls of active or inactive are those of the source. No cut-off for these calls is given here.
Columns and labels:
MG-63 = experiment: Increase in osteocalcin levels in human MG63 cells at 1 uM after 72 hrs by ELISA; type: functional, cell-based
Outline: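 Cells treated with 1 μm for 72 h; osteocalcin or osteopontin in culture medium by sandwich ELISA, HRP-streptavidin/TMB, 450 nm; percent change versus untreated control.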

[1] = Reversal of induction of BMP2 expression in mouse MC3T3-E1 cells at 1 uM by Western blot in presence of short interfering ERalpha-RNA; type: functional, cell-based
Osteoblast [2] = experiment: Effect on growth differentiation factor 10 gene expression in rat primary osteoblast cells assessed as expression ratio of treated to untreated control by microarray analysis; type: functional
Outline: (§1)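 Resveratrol-treated and vehicle-treated primary osteoblasts were profiled on a mouse osteogenesis-focused cDNA array (GEArray Q series) built to track gene expression during osteogenic differentiation. Each gene's signal in treated cells was expressed as a ratio to untreated control.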

Osteoblast [3] = experiment: Effect on insulin-like growth factor 1 gene expression in rat primary osteoblast cells assessed as expression ratio of treated to untreated control by microarray analysis; type: functional; outline: as §1
MC3T3-E1 [4] = experiment: Increase in BMP2 expression in mouse MC3T3-E1 cells expressing pBMP2 mutant at 1 uM after 4 hrs by luciferase method relative to control; type: functional, cell-based
Outline: (§2)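 MC3T3-E1 cells transfected with BMP-2 promoter–luciferase constructs (full promoter or deletions), treated with 1 μm or vehicle for 4 h; Dual-Luciferase assay; means ± S.D.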

MC3T3-E1 [5] = experiment: Reversal of induction in ER.DNA complex in mouse MC3T3-E1 cells at 1 uM by RT-PCR in presence of ICI-182780; type: functional, cell-based
Outline: (§3)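 BMP-2 promoter quantified by real-time PCR (45 cycles, 61 °C anneal), reported as IP-to-input Ct ratio. DN-Src by 3 μg vector, PP2 at 10 μM; ICI182780 and tamoxifen at indicated concentrations.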

MC3T3-E1 [6] = experiment: Increase in BMP2 expression in mouse MC3T3-E1 cells expressing pBMP2delta1 mutant at 1 uM after 4 hrs by luciferase method relative to control; type: functional, cell-based; outline: as §2
Rattus norvegicus [7] = experiment: Antiapoptotic activity against osteoblasts in ovariectomized Wistar rat at 10 mg/kg after 10 weeks; type: functional, organism-based; design: dose 10 mg/kg
Outline: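 After 10 weeks, lumbar vertebrae were removed. Apoptotic osteoblasts were detected by TUNEL staining (Klenow FragEL) in undecalcified, plastic-embedded sections. Values are means ± S.D.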

Osteoblast [8] = experiment: Effect on integrin alpha V gene expression in rat primary osteoblast cells assessed as expression ratio of treated to untreated control by microarray analysis; type: functional; outline: as §1
[9] = Reversal of increase in pBMP2 expression in mouse MC3T3-E1 cells expressing small interfering RNA for FOXA1 protein at 1 uM by luciferase method; type: functional, cell-based
Osteoblast [10] = experiment: Inhibition of antiapoptotic activity in rat primary osteoblast cells at 1 uM after 48 hrs in presence of BMP2-specific neutralizing antibody; type: functional, cell-based
[11] = Effect on colony stimulating factor 2 gene expression in rat primary osteoblast cells assessed as expression ratio of treated to untreated control by microarray analysis; type: functional
[12] = Reversal of increase in BMP2 expression in mouse MC3T3-E1 cells expressing small interfering RNA for FOXA1 protein at 1 uM by Western blot; type: functional, cell-based
MC3T3-E1 [13] = experiment: Inhibition of TNF-alpha-induced apoptosis in mouse MC3T3-E1 cells after 24 hrs by flow cytometry; type: functional, cell-based
Outline: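 Cells washed in PBS, held 30 min in 0.5% Triton X-100/PBS/0.05% RNase A, then propidium iodide (50 μg/ml) added and kept on ice 15–30 min. Apoptosis is the hypodiploid fraction below the G0/G1 peak, by flow cytometry. Run in triplicate and repeated on three occasions.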

[14] = Reversal of increase in BMP2 expression in mouse MC3T3-E1 cells expressing pBMP2/mERE mutant at 1 uM after 4 hrs by luciferase method; type: functional, cell-based
MC3T3-E1 [15] = experiment: Reversal of increase in ER.DNA complex in mouse MC3T3-E1 cells expressing small interfering RNA for FOXA1 protein at 1 uM by RT-PCR; type: functional, cell-based
Osteoblast [16] = experiment: Effect on FMS-like tyrosine kinase 1 gene expression in rat primary osteoblast cells assessed as expression ratio of treated to untreated control by microarray analysis; type: functional
Osteoblast [17] = experiment: Effect on MAD homolog 4 gene expression in rat primary osteoblast cells assessed as expression ratio of treated to untreated control by microarray analysis; type: functional
Osteoblast [18] = experiment: Increase in BMP2 levels in rat primary osteoblast cells at 1 uM by Western blot; type: functional, cell-based; conditions: TDE = time-dependent effect
Outline: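 Osteoblasts treated with 1 μm for the indicated times; lysates resolved by SDS-PAGE, transferred to nitrocellulose, probed with anti-BMP-2, ECL detection.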

MC3T3-E1 [19] = experiment: Reversal of increase in ER.DNA complex in mouse MC3T3-E1 cells transfected with dominant-negative mutant Src expression vector at 1 uM by RT-PCR; type: functional, cell-based; outline: as §3
Osteoblast [20] = experiment: Effect on fibronectin 1 gene expression in rat primary osteoblast cells assessed as expression ratio of treated to untreated control by microarray analysis; type: functional
Rattus norvegicus [21] = experiment: Increase in serum BMP2 levels in ovariectomized Wistar rat at 10 mg/kg, po after 10 weeks by ELISA relative to sham operated control; type: functional, organism-based; design: dose 10 mg/kg
Outline: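 Ovariectomized rats given indicated doses or estrogen by oral feeding; serum BMP-2 by ELISA 10 weeks after surgery; compared with sham-operated group; n = 8/group, means ± S.D.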

MDA-MB-231 = experiment: Enhancement of FOXO3a nuclear accumulation in human MDA-MB-231 cells transfected with dominant negative Akt mutant; type: functional, cell-based
Outline: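 MDA-MB-231 cells transfected with vector, constitutively active Akt or dominant negative Akt, treated ± compound; analyzed by Western blotting and BMP-2 promoter luciferase activity.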

MC3T3-E1 [22] = experiment: Increase in BMP2 mRNA levels in mouse MC3T3-E1 cells at 1 uM by RT-PCR method; type: functional, cell-based; conditions: TDE = time-dependent effect
Outline: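 Cells treated with 1 μm for 48 h; BMP-2 mRNA measured by quantitative real-time RT-PCR (SYBR Green, 0.5 μm each primer, 4 mm MgCl2, fluorescence read at 82 °C) and normalized.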

Osteoblast [23] = experiment: Effect on matrix metalloprotease 10 gene expression in rat primary osteoblast cells assessed as expression ratio of treated to untreated control by microarray analysis; type: functional; outline: as §1
Osteoblast [24] = experiment: Effect on procollagen 4 alpha 6 gene expression in rat primary osteoblast cells assessed as expression ratio of treated to untreated control by microarray analysis; type: functional; outline: as §1
T47D = experiment: Reduction in anchorage-independent colony formation of human T47D cells at 1 uM by soft agar colony forming assay; type: functional, cell-based
Outline: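 Seeded in 0.35% noble agar in DMEM/10% FBS over a 0.7% agar bed. Colonies of at least 50 μm counted after 3 weeks under a dissecting microscope, six replicates per treatment. Three separate experiments.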

Oc1ccc(/C=C/c2cc(O)cc(O)c2)cc1 [RESVERATROL]
Activity (MG-63): Active | Activity [1]: Active | Ratio (Osteoblast [2]): 0.93 | Ratio (Osteoblast [3]): 4.54 | Activity (MC3T3-E1 [4]): Active | Activity (MC3T3-E1 [5]): Dose-dependent effect | Activity (MC3T3-E1 [6]): Active | Activity (Rattus norvegicus [7]): Active | Ratio (Osteoblast [8]): 4.64 | Activity [9]: Active | Activity (Osteoblast [10]): Active | Ratio [11]: 0.35 | Activity [12]: Active | Activity (MC3T3-E1 [13]): Active | Activity [14]: 80% | Activity (MC3T3-E1 [15]): Active | Ratio (Osteoblast [16]): 0.41 | Ratio (Osteoblast [17]): 2.63 | Activity (Osteoblast [18]): tde | Activity (MC3T3-E1 [19]): Active | Ratio (Osteoblast [20]): 8.76 | Activity (Rattus norvegicus [21]): Active | Activity (MDA-MB-231): Active | Activity (MC3T3-E1 [22]): tde | Ratio (Osteoblast [23]): 1 | Ratio (Osteoblast [24]): 3.689 | Activity (T47D): Active
